According to ChEMBL document CHEMBL1141691, “Synthesis and antibacterial activity of the C-7 side chain of 3-aminoquinazolinediones” (Bioorg Med Chem Lett, 2008):
In brackets after ≈: the same amount, converted by molar mass.

Columns and labels:
Escherichia coli [1] = experiment: Antibacterial activity against wild-type Escherichia coli MC4100 by microbroth dilution susceptibility assay; type: functional
How it was run: (§1)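 MIC determined by standard broth microdilution following CLSI (formerly NCCLS) guidelines. Value is the lowest concentration inhibiting bacterial growth.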

Escherichia coli [2] = experiment: Antibacterial activity against TolC knock-out Escherichia coli by microbroth dilution susceptibility assay; type: functional; how it was run: as §1
Enterococcus faecalis = experiment: Antibacterial activity against Enterococcus faecalis MGH-2 by microbroth dilution susceptibility assay; type: functional; how it was run: as §1
Staphylococcus aureus = experiment: Antibacterial activity against Staphylococcus aureus 29213 by microbroth dilution susceptibility assay; type: functional; how it was run: as §1
Streptococcus pyogenes = experiment: Antibacterial activity against Streptococcus pyogenes C203 by microbroth dilution susceptibility assay; type: functional; how it was run: as §1
[3] = Inhibition of Escherichia coli DNA gyrase

MIC (Escherichia coli [1]) [µg/mL] | MIC (Escherichia coli [2]) [µg/mL] | MIC (Enterococcus faecalis) [µg/mL] | MIC (Staphylococcus aureus) [µg/mL] | MIC (Streptococcus pyogenes) [µg/mL] | IC50 [3] [nM] | Compound
> 64 | 0.25 (≈ 0.752 µM) | 4 (≈ 12 µM) | 4 (≈ 12 µM) | 4 (≈ 12 µM) | 6300 | Cc1c(N2CCCCC2)c(F)cc2c(=O)n(N)c(=O)n(C3CC3)c12
4 (≈ 10.7 µM) | 0.03 (≈ 0.0799 µM) | 0.13 (≈ 0.346 µM) | 0.5 (≈ 1.33 µM) | 0.015 (≈ 0.04 µM) | 200 | CN[C@@H](C)[C@@H]1CCN(c2c(F)cc3c(=O)n(N)c(=O)n(C4CC4)c3c2C)C1
8 (≈ 21.3 µM) | 0.13 (≈ 0.346 µM) | 0.25 (≈ 0.666 µM) | 0.5 (≈ 1.33 µM) | 0.03 (≈ 0.0799 µM) | 400 | CCC(N)C1CCN(c2c(F)cc3c(=O)n(N)c(=O)n(C4CC4)c3c2C)C1 (stereo unspecified)
4 (≈ 9.45 µM) | 0.06 (≈ 0.142 µM) | 0.25 (≈ 0.59 µM) | 0.13 (≈ 0.307 µM) | 0.03 (≈ 0.0708 µM) | 260 | Cc1c(N2CCC(C(N)c3ccccc3)C2)c(F)cc2c(=O)n(N)c(=O)n(C3CC3)c12 (stereo unspecified)
1 (≈ 3 µM) | 0.25 (≈ 0.75 µM) | 8 (≈ 24 µM) | 8 (≈ 24 µM) | 1 (≈ 3 µM) | 200 | Cc1c(N2CCC(N)C2)c(F)cc2c(=O)n(N)c(=O)n(C3CC3)c12 (stereo unspecified)
16 (≈ 42.6 µM) | 0.25 (≈ 0.666 µM) | 2 (≈ 5.33 µM) | 1 (≈ 2.66 µM) | 0.125 (≈ 0.333 µM) | 1600 | Cc1c(N2CCC(C(C)(C)N)C2)c(F)cc2c(=O)n(N)c(=O)n(C3CC3)c12 (stereo unspecified)
2 (≈ 5.76 µM) | 0.13 (≈ 0.374 µM) | 0.5 (≈ 1.44 µM) | 0.5 (≈ 1.44 µM) | 0.06 (≈ 0.173 µM) | 400 | Cc1c(N2CCC(CN)C2)c(F)cc2c(=O)n(N)c(=O)n(C3CC3)c12 (stereo unspecified)
16 (≈ 44.3 µM) | 0.5 (≈ 1.38 µM) | 4 (≈ 11.1 µM) | 4 (≈ 11.1 µM) | 0.125 (≈ 0.346 µM) | 1200 | Cc1c(N2CCC(CCN)C2)c(F)cc2c(=O)n(N)c(=O)n(C3CC3)c12 (stereo unspecified)
2 (≈ 5.36 µM) | 0.03 (≈ 0.0803 µM) | 0.13 (≈ 0.348 µM) | 0.25 (≈ 0.669 µM) | 0.03 (≈ 0.0803 µM) | 800 | Cc1c(N2CCC(C3(N)CC3)C2)c(F)cc2c(=O)n(N)c(=O)n(C3CC3)c12 (stereo unspecified)
16 (≈ 50.3 µM) | 0.13 (≈ 0.408 µM) | 2 (≈ 6.28 µM) | 1 (≈ 3.14 µM) | 1 (≈ 3.14 µM) | 1900 | Cc1c(N2CCCC2)c(F)cc2c(=O)n(N)c(=O)n(C3CC3)c12
> 64 | 2 (≈ 6.57 µM) | 64 (≈ 210 µM) | 32 (≈ 105 µM) | 64 (≈ 210 µM) | 12500 | Cc1c(N2CCC2)c(F)cc2c(=O)n(N)c(=O)n(C3CC3)c12
8 (≈ 20.5 µM) | 0.13 (≈ 0.334 µM) | 0.25 (≈ 0.642 µM) | 0.5 (≈ 1.28 µM) | 0.13 (≈ 0.334 µM) | 900 | CCN[C@@H](C)[C@@H]1CCN(c2c(F)cc3c(=O)n(N)c(=O)n(C4CC4)c3c2C)C1

Compound | MIC (Escherichia coli [1]) [µg/mL] | MIC (Escherichia coli [2]) [µg/mL] | MIC (Enterococcus faecalis) [µg/mL] | MIC (Staphylococcus aureus) [µg/mL] | MIC (Streptococcus pyogenes) [µg/mL] | IC50 [3] [nM]
Cc1c(N2CC[C@H]([C@H](C)N)C2)c(F)cc2c(=O)n(N)c(=O)n(C3CC3)c12 | 4 (≈ 11.1 µM) | 0.13 (≈ 0.36 µM) | 2 (≈ 5.53 µM) | 2 (≈ 5.53 µM) | 0.5 (≈ 1.38 µM) | 600
Cc1c(N2CC[C@@H]([C@@H](C)N)C2)c(F)cc2c(=O)n(N)c(=O)n(C3CC3)c12 | 2 (≈ 5.53 µM) | 0.13 (≈ 0.36 µM) | 0.5 (≈ 1.38 µM) | 0.5 (≈ 1.38 µM) | 0.06 (≈ 0.166 µM) | 300
Cc1c(N2CC[C@@H]([C@H](C)N)C2)c(F)cc2c(=O)n(N)c(=O)n(C3CC3)c12 | 0.5 (≈ 1.38 µM) | 0.03 (≈ 0.083 µM) | 0.06 (≈ 0.166 µM) | 0.13 (≈ 0.36 µM) | 0.015 (≈ 0.0415 µM) | 200
Cc1c(N2CC[C@H]([C@@H](C)N)C2)c(F)cc2c(=O)n(N)c(=O)n(C3CC3)c12 | 2 (≈ 5.53 µM) | 0.13 (≈ 0.36 µM) | 0.25 (≈ 0.692 µM) | 1 (≈ 2.77 µM) | 0.25 (≈ 0.692 µM) | 800
Cc1c(N2CCC(C(C)N)C2)c(F)cc2c(=O)n(N)c(=O)n(C3CC3)c12 (stereo unspecified) | 4 (≈ 11.1 µM) | 0.25 (≈ 0.692 µM) | 1 (≈ 2.77 µM) | 0.5 (≈ 1.38 µM) | 0.03 (≈ 0.083 µM) | 600
O=C(O)c1cn(C2CC2)c2cc(N3CCNCC3)c(F)cc2c1=O [CIPROFLOXACIN] | – | – | 0.4 (≈ 1.21 µM) | 0.5 (≈ 1.51 µM) | 2 (≈ 6.04 µM) | –
Cc1c(N2CCNCC2)c(F)cc2c(=O)n(N)c(=O)n(C3CC3)c12 | 4 (≈ 12 µM) | 1 (≈ 3 µM) | 32 (≈ 96 µM) | 32 (≈ 96 µM) | 4 (≈ 12 µM) | 3100
